Tested on: MS2 coat protein
Assay: apparent Kd, MS2 coat protein; higher = weaker binding; RNA-MaP array; FMN 200 µM where present
Method in brief: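 The apparent Kd is the median of filtered binding-curve fits, one per cluster, to green signal normalised to red-channel RNA signal and control-cluster median Fmax. The clusters were on Illumina sequencing chips, and stalled E. coli RNA polymerase had transcribed the designs on them. Titration used SNAP-549-labelled MS2 coat protein from 0.7 or 1.5 nM, doubling to 3 µM, without and then with constant ligand, in 100 mM Tris-HCl pH 7.5, 80 mM KCl, 4 mM MgCl2, BSA, DTT, yeast tRNA and Tween-20.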

[1] = designed as: OFF switch for flavin mononucleotide, no ligand
[2] = ligand present: flavin mononucleotide, designed as: OFF switch for flavin mononucleotide
[3] = designed as: ON switch for flavin mononucleotide, no ligand
[4] = ligand present: flavin mononucleotide, designed as: ON switch for flavin mononucleotide

Sequence	apparent Kd [1]	apparent Kd [2]	apparent Kd [3]	apparent Kd [4]
AAAAUGUCAGGAUAUGCGAAGGCAUCUGACAGAUGAGGAUUGCAGAAGGGACAUGAGGAUCACCCAUGUAAAAA	40.3 nM	47.5 nM		
AGACAUGUCCGAGGAUAUCUGGAAACAUUUCCAAGAGAAGGCGGACAUGAGGAUCACCCAUGUCUCUCCUCAUCAAAUCCAAGU	10.7 nM	90.9 nM		
UAAAUGUGAGGAUAUCAGGUGUGCUAGCAUACUGGUACAUCUGAGAAGGCACAUGAGGAUCACCCAUGUUCCUU	16.8 nM	52.4 nM		
UCAUACAUGAGGAUCACCCAUGACAUGAGGAUCACCCAUGUGCAGGAUAUACGUGAUAUAAUAUAGUAGAAGGGCAGACCAAAA	42.8 nM	55.1 nM		
AAAAAACAUGAGGAUCACCCAUGUAAUAAAACGUCAGGAUAUUGAUUUUAUUAUUUAUUACAAGAAGGGACAAAAA			133 nM	57.6 nM
UGUAUACAUGAGGAUCACCCAUGUAAGGAUAUGCUUUAUUAUUAUUAUUAUUAUUGUUGCAGAAGGUACAUUGU	28.9 nM	32.1 nM		
GAUGACAUGAGGAUCACCCAUGUGAUGGUUUGAGGUGGUUACAGAAGGGACGUAUAGUGGUGUGGUCAGGAUAUGUAGAAUCCU			125 nM	50.9 nM
GUAUCAUACCAAGGAUAUUUAGGACUUUGAUAGACAUGAGGAUCACCCAUGUGGCGUUAGUCACGGGAGAAGGUGGUAUGAUAC			57.4 nM	18.4 nM
GUAGUGUGAGGAUAUGAUUAAUAGACGGGAUUGCGACUGCAUCAGAAGGCACAUGAGGAUCACCCAUGUAUGAA	18.8 nM	51.9 nM		
GCCGGAGCAGGAUAUCUAAUAUAUCACAUGAGGAUCACCCAUGUCCAGCGAAAGCUGGAGGGAGAAGGGCUCUGGC	164 nM	44.4 nM		
ACAUGAGGAUCACCCAUGUUAAGCGAGGAUAUUUGACUGCACAUGAGGUUCGCCCAUGUCCUGCCGAAGAAGGUGCGAAUAAUU			54.2 nM	17.6 nM
AGAAAACAUGAGGAUCACCCAUGUGAGGAUAUCGAUGUCCAAGGAAGGGUGCGGGACUCGAGAAGGCACUUGGA	72.4 nM	58.8 nM		
GGGUCACAUGAGGAUCACCCAUGUGAGGAUAUGAUACUAUGUACUUCGGUACAUAGUAUCAGAAGGCACAUCCC	19.2 nM	35.7 nM		
GGCCCGGGAGGAUAUACAUGAGGAUCACCCAUGUGCUUCGGCUUGAUCAAGUUGAAGUGUAGAAGGCCCGGGCC	14.2 nM	21 nM		
AUAUGUUAUUAGGAUAUUAAUGCGCGGUCGCAUUAAGAAGGAGUGACAUGAGGAUCACCCAUGUACCACGCUCA	24.3 nM	23.3 nM		
GGGUACAUCGGAGGAUAUCAUGUAAAUACAUGAGGAUCACCCAUGUCGAUGGAGACAUCGGAGAUUGAGAAGGCCGAUUUACCG			184 nM	8.4 nM
UUGGCGACGUAGAAGGGUGACAUGAGGAUCACCCAUGUGCCGAUAUUCCUCGAGAUAUGUCGGCCACAGGAUAUACGUGCCAUC			51.8 nM	98.6 nM
GCAUACAUUCGAGGAUAUCGGUGAACAAAUUAACGAGAAGGCGAUAGAAUGUUUCAUCUUAUGAACAUGAGGAUCACCCAUGUA			39.3 nM	27.9 nM
UAAUAUAUACAAGGAUAUCAAUUAUAUACACAUCCUACAUGAGGAUCACCCAUGUUUUAUUUUUUUGAGAAGGUGUAUUGUCGG			20.4 nM	29.1 nM
CGCUAUUAUGUAGGAUAUACAUUUUUUAUGUAUGUAGAAGGACAUGAGGAUCACCCAUGUAAAUUAAUUUUAAUUAUCUUAGCG	16.4 nM	13.3 nM		
AAAUAAACUACGAAGAUAUCCUCACAUGAGGAUCACCCAUGUCAGGAUAUUUGUCCUAAAAGGACAGAGAAGGGACAUCGUAGA	5.15 nM	11.4 nM		

Sequence	apparent Kd [1]	apparent Kd [2]	apparent Kd [3]	apparent Kd [4]
UGCUAGUCAGGAUAUACGAACAUGUCAAAAGACGUGAAGGGACAUGAGGAUCACCCAUGUAGAAGGGACUAGCC	33.2 nM	162 nM		
AACGGGUGGGUAGGAUAUGGCUAUGUCUCAUUGCUAGAAGGACCAGCUGCUACAUGAGGAUCACCCAUGUCGUAGUGCACCCAG			421 nM	33.5 nM
GCUUGUGGGCAAGGAUAUCCUACGUUGUUCUGGUUCGUGUCUGUCACAUGAGGAUCACCCAUGUGGGAGAAGGUGCAUUUGGUG	19.7 nM	17.1 nM		
GGAUAGGACAGAGGAUAUACGUGCUAGAGAUACAAGCAAAAUUUCCUCACAUGAGGAUCACCCAUGUAGAAGGCUGUCCUAUCG	43.7 nM	432 nM		
CGCUAUGACAUAGGAUAUUGGUACAUGAGGAUCACCCAUGUCAACUUUUUAGCAUAAUUUGUUGACAAGAAGGAUGUGGUAGCG			54.1 nM	12.6 nM
GUCGAGUGAGGAUAUGGUGAGUAGUGCCAGAGCGCUGCUCACCAGAAGGCACAUGAGGAUCACCCAUGUAUGUC	12.9 nM	20.8 nM		
GGAUAGGACAGAGGAUAUACAGAUAGGAUCUACUAUCAAACAAUCCUCACAUGAGGAUCACCCAUGUAGAAGGCUGUCCUAUCG	103 nM	688 nM		
AGCGUACAAGCUAACAUGAGGAUCACCCAUGUGGUCUCAUGCGAGGAUAUCGGGAAGGAGGAUUCCGAGAAGGUGCGGUGAGCC			182 nM	43.8 nM
GAGCGAAAGCUCAAUGUCGAUAGCAGAAGGACAUGAAAACGUGAAAACACAUGAGGAUCACCCAUGUAGGAUAUGCUAUCGACU	57.1 nM	745 nM		
GAGUGGAGGAGAGGAUAUACAAUGAUAAUCACUGUAGAAGGUUCUAACAUGAGGAUCACCCAUGUAGGACUAUUCCUGAGAGUU			12.8 nM	10.3 nM
CGGCAAUGACGAGGAUAUAGACAUGAGGAUCACCCAUGUAACAGUAUUACAGGGCGUCUUCUCGGCUAGAAGGCGUUCUAUGCC	59.4 nM	62.6 nM		
UGAUAGGACAGAGGAUAUACGAAAGGCGAUCCAUACAUGAGGAUCACCCAUGUAGAAGGCUGUCCUAUCUAAGUCGGAAACGAC	84.9 nM	16.9 nM		
GUAGCAACAUGAGGAUCACCCAUGUAGGAUAUCGCUAUUGUAAUCAUGAAACAUGAUUACAAUAGCGAGAAGGACAUUGGCUAC	7.06 nM	10.8 nM		
UGGUACUAGGGAGGAUAUGGGAAGAUACAUGAGGAUCACCCAUGUUUAAGAAUGCCGAGAGGCAACUAGAAGGCCCUAUUACCU			365 nM	20.1 nM
GUAGAGUAAGGAUAUGUAGAAUAGGAUAGAAUGGUUAGAAUACAGAAGGUACAUGAGGAUCACCCAUGUAAUGU	17.7 nM	19.6 nM		
AACGCGGAAAUCGCAAUACAUGAGGAUCACCCAUGUAGAUCGCAGGAUAUGGUCUAGUCAGUGGUCCAGAAGGGUGAUCAGAAC			125 nM	74.5 nM
CUGCCUUAUGUAGGAUAUGCAUAGCGUUGCUAUGCAGAAGGACAUGAGGAUCACCCAUGUAUGUUAUCAAUACAUAUCUGGCAG	16.9 nM	53.2 nM		
CUAUGAGCGAUAGGAUAUACUGAGAUUGAGUGGGUAGAAGGAUCGAUAGUGUAGAAGACAUGAGGAUCACCCAUGUUACGGGUU			892 nM	290 nM
AUGAAGUCAGGAUAUGCCACGUAAAGCCAUGGCUUUGGAGUGUAGAAGGGACAUGAGGAUCACCCAUGUUGUCC	30.9 nM	32.2 nM		
AGGCCGGGAGGAUAUCCAAUAUAUGACAUGAGGAUCACCCAUGUUUCCACUCGUACCUCCGGAGAAGGCCCGGCGA	21.1 nM	19.9 nM		
CAUGCGGGCGGGUUUUUGAUACAUGAGGAUCACCCAUGUCUUGAGGAUAUCUUUGCAACACGCCAAGAGAAGGCAAGGCGUUUC	33.6 nM	107 nM		

Source: the EternaBench riboswitch data
